Test results: ChEMBL document CHEMBL1255494, “In vivo comparison of the pharmacodynamic targets for echinocandin drugs against Candida species” (Antimicrob Agents Chemother, 2010)
Values after ≈ are worked out from the molar mass of the structure shown. *1 amine or outer side, *2 acyl side, *3 side chain or, on linkers, in order; H or OH if unused. Where a SMILES comes first, the peptide text is derived from it. Bridges are numbered along the chain shown (N, C = ends). [ ]: non-standard residue; d: D form. The star is where a group is joined. pTerphenylCO(4''-OnC5H11) = CCCCCOc1ccc(-c2ccc(-c3ccc(C(=O)*)cc3)cc2)cc1; Orn(4R-OH,5R-OH) = O=C([C@H](C[C@@H](O)[C@@H](O)N[*:3])N[*:1])[*:2]; hTyr(3S-OH,4S-OH) = N[C@H](C(=O)O)[C@H](O)[C@@H](O)c1ccc(O)cc1; Pro(3S-OH,4S-Me) = C[C@H]1CN[C@H](C(=O)O)[C@H]1O; Hyp = O=C(O)[C@@H]1C[C@@H](O)CN1

Legend:
[1] = AUC (0 to 24 hrs) in Candida albicans infected neutropenic ICR Swiss mouse at 5 mg/kg, ip; type: ADME, organism-based; design: time < 24 hr, dose 5 mg/kg, route intraperitoneal; conditions: plasma
Method in brief: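 Neutropenic female ICR Swiss mice (cyclophosphamide sc at 150 mg/kg on day −4, 100 mg/kg on day −1 and day +2) infected iv via tail vein with Candida; single ip doses of 5, 20 or 80 mg/kg. Serum drawn from 3 mice per time point at eight time points and assayed by microbiologic assay (C. albicans K1) or […]. Noncompartmental analysis; AUC by trapezoidal rule.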

[2] = Ratio of AUC (0 to 24 hrs) in Candida albicans infected neutropenic ICR Swiss mouse to MIC for Candida albicans at static dose after 24 hrs; type: functional
Method in brief: (§1)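 Neutropenic mice were infected iv and treated 2 h later. Four to six ip dose levels (0.078–160 mg/kg) were given every 24 h for 4 days, 3 mice per regimen. Kidney CFU were counted at 96 h. A sigmoid dose-effect model gave the static and 1-log-kill doses relative to burden at therapy start.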

[3] = Ratio of AUC (0 to 24 hrs) in Candida glabrata infected neutropenic ICR Swiss mouse to MIC for Candida glabrata at static dose after 24 hrs; type: functional; method in brief: as §1
[4] = Ratio of fAUC (0 to 24 hrs) in Candida glabrata infected neutropenic ICR Swiss mouse to MIC for Candida glabrata at static dose after 24 hrs; type: functional
[5] = Ratio of fAUC (0 to 24 hrs) in Candida parapsilosis infected neutropenic ICR Swiss mouse to MIC for Candida parapsilosis at static dose after 24 hrs; type: functional
[6] = Ratio of AUC (0 to 24 hrs) in Candida albicans infected neutropenic ICR Swiss mouse to MIC for Candida albicans at 1 log kill dose after 24 hrs; type: functional; method in brief: as §1
[7] = Ratio of AUC (0 to 24 hrs) in Candida parapsilosis infected neutropenic ICR Swiss mouse to MIC for Candida parapsilosis at 1 log kill dose after 24 hrs; type: functional; method in brief: as §1
[8] = Ratio of fAUC (0 to 24 hrs) in Candida albicans infected neutropenic ICR Swiss mouse to MIC for Candida albicans at 1 log kill dose after 24 hrs; type: functional
[9] = Ratio of fAUC (0 to 24 hrs) in Candida glabrata infected neutropenic ICR Swiss mouse to MIC for Candida glabrata at 1 log kill dose after 24 hrs; type: functional
[10] = test system: Candida albicans; assay: Fungistatic activity against Candida albicans infected in neutropenic ICR Swiss mouse after 24 hrs; type: functional
Method in brief: (§2)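 Female ICR Swiss mice, neutropenic via cyclophosphamide s.c. (150 mg/kg day −4, 100 mg/kg day −1 and day +2), infected by tail-vein injection of clinical isolates 2 h before therapy. Intraperitoneal dosing every 24 h for 4 days, 4–6 dose levels from 0.078 to 160 mg/kg, 3 mice per regimen. Kidney CFU counted at 96 h. Sigmoid dose-effect fit gives static dose and 1 log kill dose relative to burden at start of therapy.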

[11] = test system: Nakaseomyces glabratus; assay: Fungistatic activity against Candida glabrata infected in neutropenic ICR Swiss mouse after 24 hrs; type: functional; method in brief: as §2
[12] = test system: Candida parapsilosis; assay: Fungistatic activity against Candida parapsilosis infected in neutropenic ICR Swiss mouse after 24 hrs; type: functional; method in brief: as §2
[13] = test system: Nakaseomyces glabratus; assay: Antifungal activity against Candida glabrata infected in neutropenic ICR Swiss mouse assessed log reduction in bacterial count […]; type: functional; method in brief: as §2
[14] = test system: Candida parapsilosis; assay: Antifungal activity against Candida parapsilosis infected in ICR Swiss mouse assessed log reduction in bacterial count […]; type: functional; method in brief: as §2
[15] = test system: Candida albicans; assay: Antifungal activity against Candida albicans infected in ICR Swiss mouse; type: functional; method in brief: as §2
[16] = test system: Nakaseomyces glabratus; assay: Antifungal activity against Candida glabrata infected in ICR Swiss mouse; type: functional; method in brief: as §2
[17] = test system: Candida parapsilosis; assay: Antifungal activity against Candida parapsilosis infected in ICR Swiss mouse; type: functional; method in brief: as §2
[18] = test system: Candida albicans; assay: Antifungal activity against Candida albicans 98-17 after 24 hrs; type: functional; conditions: 98-17, 24 h
Method in brief: (§3)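 MICs by CLSI M27-A3 broth dilution in RPMI 1640, inoculum 0.5 × 10³ to 2.5 × 10³ cells/ml, 35°C. Read visually at 24 h as the lowest concentration giving ≥50% growth reduction versus control. Run on three occasions in duplicate and reported as the mean. C. krusei ATCC 6258 and C. parapsilosis ATCC 22019 served as QC strains.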

[19] = test system: Candida albicans; assay: Antifungal activity against Candida albicans 98-210 after 24 hrs; type: functional; conditions: 98-210, 24 h
Method in brief: (§4)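 Broth microdilution per CLSI M27-A3 in RPMI 1640; inoculum 0.5 × 10³ to 2.5 × 10³ cells/ml, 35°C. […] Three separate occasions in duplicate, mean reported; C. krusei ATCC 6258 and C. parapsilosis ATCC 22019 as daily QC.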

[20] = test system: Candida albicans; assay: Antifungal activity against Candida albicans 580 after 24 hrs; type: functional; conditions: Candida albicans, 580, 24 h; method in brief: as §4
[21] = test system: Candida albicans; assay: Antifungal activity against Candida albicans K1 after 24 hrs; type: functional; conditions: K1, 24 h; method in brief: as §4
[22] = test system: Candida albicans; assay: Antifungal activity against Candida albicans 570 after 24 hrs; type: functional; conditions: Candida albicans, 570, 24 h; method in brief: as §3
[23] = test system: Nakaseomyces glabratus; assay: Antifungal activity against Candida glabrata 513 after 24 hrs; type: functional; conditions: Nakaseomyces glabratus, 513, 24 h; method in brief: as §4
[24] = test system: Nakaseomyces glabratus; assay: Antifungal activity against Candida glabrata 32930 after 24 hrs; type: functional; conditions: Nakaseomyces glabratus, 32930, 24 h; method in brief: as §4
[25] = test system: Nakaseomyces glabratus; assay: Antifungal activity against Candida glabrata 33616 after 24 hrs; type: functional; conditions: Nakaseomyces glabratus, 33616, 24 h; method in brief: as §3
[26] = test system: Nakaseomyces glabratus; assay: Antifungal activity against Candida glabrata 35315 after 24 hrs; type: functional; conditions: Nakaseomyces glabratus, 35315, 24 h; method in brief: as §3
[27] = test system: Nakaseomyces glabratus; assay: Antifungal activity against Candida glabrata 5376 after 24 hrs; type: functional; conditions: Nakaseomyces glabratus, 5376, 24 h; method in brief: as §4
[28] = test system: Nakaseomyces glabratus; assay: Antifungal activity against Candida glabrata 34341 after 24 hrs; type: functional; conditions: Nakaseomyces glabratus, 34341, 24 h; method in brief: as §3
[29] = test system: Nakaseomyces glabratus; assay: Antifungal activity against Candida glabrata 37661 after 24 hrs; type: functional; conditions: Nakaseomyces glabratus, 37661, 24 h; method in brief: as §3
[30] = test system: Candida metapsilosis; assay: Antifungal activity against Candida metapsilosis 20463.02 after 24 hrs; type: functional; conditions: Lodderomyces metapsilosis, 20463.02, 24 h; method in brief: as §3
[31] = test system: Candida parapsilosis; assay: Antifungal activity against Candida parapsilosis 20450.096 after 24 hrs; type: functional; conditions: Lodderomyces parapsilosis, 20450.096, 24 h; method in brief: as §3
[32] = test system: Candida parapsilosis; assay: Antifungal activity against Candida parapsilosis 20385.079 after 24 hrs; type: functional; conditions: Lodderomyces parapsilosis, 20385.079, 24 h; method in brief: as §3
[33] = test system: Candida parapsilosis; assay: Antifungal activity against Candida parapsilosis 20477.048 after 24 hrs; type: functional; conditions: Lodderomyces parapsilosis, 20477.048, 24 h; method in brief: as §3
[34] = test system: Candida parapsilosis; assay: Antifungal activity against Candida parapsilosis 20562.03 after 24 hrs; type: functional; conditions: Lodderomyces parapsilosis, 20562.03, 24 h; method in brief: as §3
[35] = test system: Candida parapsilosis; assay: Antifungal activity against Candida parapsilosis 20553.009 after 24 hrs; type: functional; conditions: Lodderomyces parapsilosis, 20553.009, 24 h; method in brief: as §3
[36] = test system: Candida parapsilosis; assay: Antifungal activity against Candida parapsilosis 20489.085 after 24 hrs; type: functional; conditions: Lodderomyces parapsilosis, 20489.085, 24 h; method in brief: as §4
[37] = test system: Candida orthopsilosis; assay: Antifungal activity against Candida orthopsilosis 20577.055 after 24 hrs; type: functional; conditions: Lodderomyces orthopsilosis, 20577.055, 24 h; method in brief: as §3
[38] = test system: Candida parapsilosis; assay: Antifungal activity against Candida parapsilosis 20435.057 after 24 hrs; type: functional; conditions: Lodderomyces parapsilosis, 20435.057, 24 h; method in brief: as §3

## CCCCCOc1ccc(-c2ccc(-c3ccc(C(=O)N[C@H]4C[C@@H](O)[C@@H](O)NC(=O)[C@@H]5[C@@H](O)[C@@H](C)CN5C(=O)[C@H]([C@@H](C)O)NC(=O)[C@H]([C@H](O)[C@@H](O)c5ccc(O)cc5)NC(=O)[C@@H]5C[C@@H](O)CN5C(=O)[C@H]([C@@H](C)O)NC4=O)cc3)cc2)cc1 [ANIDULAFUNGIN] ({pTerphenylCO(4''-OnC5H11)}-[Orn(4R-OH,5R-OH)]T[Hyp][hTyr(3S-OH,4S-OH)]T[Pro(3S-OH,4S-Me)]; lactam 1-C)
[1]
  AUC(0-t) at 24 h: 96000 ng·h/mL
[2]
  Ratio: 2782
[3]
  Ratio: 1366
[4]
  Ratio: 13.7
[5]
  Ratio: 11.5
[6]
  Ratio: 9125
[7]
  Ratio: 2244
[8]
  Ratio: 91
[9]
  Ratio: 32
[10]
  Activity: 2.32 mg/kg
[11]
  Activity: 21.1 mg/kg
[12]
  Activity: 51 mg/kg
[13]
  Activity: 39 mg/kg
[14]
  Activity: 47 mg/kg
[15]
  Emax: 6.9 log10 CFU/kidneys
[15]; Candida albicans
  ED50: 26.1 mg/kg
[16]
  Emax: 6 log10 CFU/kidneys
[16]; Nakaseomyces glabratus
  ED50: 15.5 mg/kg
[17]
  Emax: 5.8 log10 CFU/kidneys
[17]; Lodderomyces parapsilosis
  ED50: 7.2 mg/kg
[18]
  MIC: 0.03 µg/mL (≈ 0.0263 µM)
[19]
  MIC: 0.015 µg/mL (≈ 0.0132 µM)
[20]
  MIC: 0.015 µg/mL (≈ 0.0132 µM)
[21]
  MIC: 0.015 µg/mL (≈ 0.0132 µM)
[22]
  MIC: 0.03 µg/mL (≈ 0.0263 µM)
[23]
  MIC: 0.06 µg/mL (≈ 0.0526 µM)
[24]
  MIC: 0.06 µg/mL (≈ 0.0526 µM)
[25]
  MIC: 1 µg/mL (≈ 0.877 µM)
[26]
  MIC: 0.25 µg/mL (≈ 0.219 µM)
[27]
  MIC: 0.03 µg/mL (≈ 0.0263 µM)
[28]
  MIC: 0.12 µg/mL (≈ 0.105 µM)
[29]
  MIC: 2 µg/mL (≈ 1.75 µM)
[30]
  MIC: 0.25 µg/mL (≈ 0.219 µM)
[31]
  MIC: 1 µg/mL (≈ 0.877 µM)
[32]
  MIC: 1 µg/mL (≈ 0.877 µM)
[33]
  MIC: 2 µg/mL (≈ 1.75 µM)
[34]
  MIC: 1 µg/mL (≈ 0.877 µM)
[35]
  MIC: 2 µg/mL (≈ 1.75 µM)
[36]
  MIC: 1 µg/mL (≈ 0.877 µM)
[37]
  MIC: 0.5 µg/mL (≈ 0.438 µM)
[38]
  MIC: 1 µg/mL (≈ 0.877 µM)
